Experimental data as given in ChEMBL document CHEMBL3297672, “Ingol-type diterpenes from Euphorbia antiquorum with mouse 11β-hydroxysteroid dehydrogenase type 1 inhibition activity” (J Nat Prod, 2014).
Activity calls are given as the source filed them. The rule behind the calls is not given here.

What was measured:
HL-60 = assay: Cytotoxicity against human HL60 cells; format: functional, cell-based
How it was run: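 Cytotoxicity against HL-60 cells was read out by the MTT method, following a previously reported protocol.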

[1] = biological target: T1, Tyrosine-protein phosphatase non-receptor type 1 (Homo sapiens, UniProt P18031); assay: Inhibition of PTP1B (unknown origin)
T1 sequence (P18031 whole entry): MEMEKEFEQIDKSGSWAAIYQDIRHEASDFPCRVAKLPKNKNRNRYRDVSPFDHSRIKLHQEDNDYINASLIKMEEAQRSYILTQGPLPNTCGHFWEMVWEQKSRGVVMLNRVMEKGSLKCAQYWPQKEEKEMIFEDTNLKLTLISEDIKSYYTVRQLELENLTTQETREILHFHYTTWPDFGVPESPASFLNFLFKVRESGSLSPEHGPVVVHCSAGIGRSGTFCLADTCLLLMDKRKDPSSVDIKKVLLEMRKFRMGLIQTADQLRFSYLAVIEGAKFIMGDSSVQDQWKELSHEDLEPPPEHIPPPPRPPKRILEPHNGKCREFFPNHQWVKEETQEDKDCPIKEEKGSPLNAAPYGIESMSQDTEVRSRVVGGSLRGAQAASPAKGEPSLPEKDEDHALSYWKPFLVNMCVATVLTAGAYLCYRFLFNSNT

A549 = assay: Cytotoxicity against human A549 cells; format: functional, cell-based
[2] = biological target: 11-beta-hydroxysteroid dehydrogenase 1 (Homo sapiens) (UniProt P28845); assay: Inhibition of human 11beta-HSD1 expressed in HEK293 cells assessed as inhibition of [3H]cortisone to [3H]cortisol conversion by SPA; format: cell-based
How it was run: (§1)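 Scintillation proximity assay against human or mouse 11β-HSD1 enzyme activity, using microsomes containing the enzyme. Glycyrrhetinic acid was the positive control.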

[3] = biological target: 11-beta-hydroxysteroid dehydrogenase 1 (Mus musculus, UniProt P50172); assay: Inhibition of mouse 11beta-HSD1 expressed in HEK293 cells assessed as inhibition of [3H]cortisone to [3H]cortisol conversion by SPA; format: cell-based; how it was run: as §1
11-beta-hydroxysteroid dehydrogenase 1, sequence (P50172 whole entry): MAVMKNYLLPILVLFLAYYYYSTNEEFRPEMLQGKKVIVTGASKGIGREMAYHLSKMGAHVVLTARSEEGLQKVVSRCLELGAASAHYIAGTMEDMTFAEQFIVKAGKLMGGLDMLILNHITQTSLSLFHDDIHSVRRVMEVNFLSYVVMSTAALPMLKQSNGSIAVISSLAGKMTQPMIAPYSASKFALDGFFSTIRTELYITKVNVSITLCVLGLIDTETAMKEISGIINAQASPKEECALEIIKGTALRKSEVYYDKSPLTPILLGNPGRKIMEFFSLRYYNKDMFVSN

11-beta-hydroxysteroid dehydrogenase 1 (Homo sapiens), sequence (P28845 whole entry, looked up): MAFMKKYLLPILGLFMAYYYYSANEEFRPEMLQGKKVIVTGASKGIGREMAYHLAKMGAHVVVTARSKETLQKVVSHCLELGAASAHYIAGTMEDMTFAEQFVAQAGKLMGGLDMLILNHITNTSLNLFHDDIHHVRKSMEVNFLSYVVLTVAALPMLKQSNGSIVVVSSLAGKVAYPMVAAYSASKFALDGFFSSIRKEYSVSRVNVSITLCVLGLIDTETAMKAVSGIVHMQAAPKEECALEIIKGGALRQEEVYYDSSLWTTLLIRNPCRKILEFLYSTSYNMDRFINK

Compound | IC50 [1] [µM] | inhibition [2] | IC50 [3] [µM] | IC50 (HL-60) [µM] | IC50 (A549) [µM]
C/C=C(/C)C(=O)O[C@@H]1/C(C)=C/[C@@]23O[C@@]2(C[C@@H](C)[C@H]3O)C(=O)[C@H](C)[C@H](OC(C)=O)[C@@H]2[C@H]([C@H]1OC)C2(C)C | > 10 | inactive |  | > 10 | > 10
CC(=O)O[C@H]1[C@@H](C)C[C@@]23O[C@@]12/C=C(\C)[C@@H](O)[C@H](OC(=O)c1ccccc1)[C@H]1[C@@H]([C@@H](O)[C@@H](C)C3=O)C1(C)C | > 10 | inactive |  | > 10 | > 10
CO[C@@H]1[C@H]2[C@@H]([C@@H](OC(C)=O)[C@@H](C)C(=O)[C@@]34C[C@H](C)[C@H](OC(C)=O)[C@]3(/C=C(\C)[C@H]1OC(=O)[C@@]1(C)O[C@@H]1C)O4)C2(C)C | > 10 |  |  | > 10 | > 10
CC(=O)O[C@@H]1[C@@H]2[C@H]([C@@H](OC(=O)c3cccnc3)[C@H](OC(=O)c3ccccc3)/C(C)=C/[C@@]34O[C@@]3(C[C@H](C)[C@@H]4OC(C)=O)C(=O)[C@@H]1C)C2(C)C | > 10 | inactive | 0.41 | > 10 | > 10
C/C=C(/C)C(=O)O[C@@H]1/C(C=O)=C/[C@@]23O[C@@]2(C[C@H](C)[C@@H]3OC(C)=O)C(=O)[C@H](C)[C@H](OC(C)=O)[C@@H]2[C@H]([C@H]1OC)C2(C)C | > 10 |  |  | > 10 | > 10
C/C=C(/C)C(=O)O[C@@H]1/C(C)=C/[C@@]23O[C@@]2(C[C@H](C)[C@@H]3O)C(=O)[C@H](C)[C@H](OC(C)=O)[C@@H]2[C@H]([C@H]1OC)C2(C)C | > 10 | inactive |  | > 10 | > 10
C/C=C(/C)C(=O)O[C@@H]1/C(CO)=C/[C@@]23O[C@@]2(C[C@H](C)[C@@H]3OC(C)=O)C(=O)[C@H](C)[C@H](OC(C)=O)[C@@H]2[C@H]([C@H]1OC)C2(C)C | > 10 | inactive | 12 | > 10 | > 10
C/C=C(\C)C(=O)O[C@@H]1/C(C)=C/[C@@]23O[C@@]2(C[C@H](C)[C@@H]3OC(C)=O)C(=O)[C@H](C)[C@H](OC(C)=O)[C@@H]2[C@H]([C@H]1OC(C)=O)C2(C)C | > 10 | inactive |  | > 10 | > 10
C/C=C(/C)C(=O)O[C@@H]1/C(C)=C/[C@@]23O[C@@]2(C[C@H](C)[C@@H]3OC(C)=O)C(=O)[C@H](C)[C@H](OC(C)=O)[C@@H]2[C@H]([C@H]1OC)C2(C)C | > 10 | inactive |  | > 10 | > 10
CCC(C)C(=O)O[C@@H]1[C@H]2[C@@H]([C@@H](OC(C)=O)[C@@H](C)C(=O)[C@@]34C[C@H](C)[C@H](O)[C@]3(/C=C(\C)[C@H]1OC(C)=O)O4)C2(C)C (some centres not stated) | > 10 | inactive | 6.4 | > 10 | > 10

Now from value to compound, other results behind:

IC50 [1] [µM] | inhibition [2] | IC50 [3] [µM] | Compound | IC50 (HL-60) [µM] | IC50 (A549) [µM]
> 10 |  |  | CO[C@@H]1[C@H]2[C@@H]([C@@H](OC(C)=O)[C@@H](C)C(=O)[C@@]34C[C@H](C)[C@H](OC(C)=O)[C@]3(/C=C(\CO)[C@H]1OC(=O)c1ccccc1)O4)C2(C)C | > 10 | > 10
> 10 | inactive |  | CO[C@@H]1[C@H]2[C@@H]([C@@H](OC(C)=O)[C@@H](C)C(=O)[C@@]34C[C@H](C)[C@H](O)[C@]3(/C=C(\C)[C@H]1OC(=O)c1ccccc1)O4)C2(C)C | > 10 | > 10
> 10 |  |  | C/C=C(/C)C(=O)O[C@@H]1/C(C)=C/[C@@]23O[C@@]2(C[C@@H](C)[C@H]3O)C(=O)[C@H](C)[C@H](O)[C@@H]2[C@H]([C@H]1OC)C2(C)C | > 10 | 
> 10 | inactive |  | CO[C@@H]1[C@H]2[C@@H]([C@@H](OC(C)=O)[C@@H](C)C(=O)[C@@]34C[C@H](C)[C@H](OC(C)=O)[C@]3(/C=C(\C)[C@H]1OC(=O)[C@]1(C)O[C@@H]1C)O4)C2(C)C | > 10 | > 10
> 10 |  |  | CO[C@@H]1[C@H]2[C@@H]([C@@H](O)[C@@H](C)C(=O)[C@@]34C[C@H](C)[C@H](OC(C)=O)[C@]3(/C=C(\C)[C@H]1OC(=O)c1ccccc1)O4)C2(C)C | > 10 | > 10
> 10 | inactive |  | CCC(C)C(=O)O[C@@H]1[C@H]2[C@@H]([C@@H](OC(C)=O)[C@@H](C)C(=O)[C@@]34C[C@@H](C)[C@@H](OC(C)=O)[C@]3(/C=C(\C)[C@H]1O)O4)C2(C)C (some centres not stated) | > 10 | > 10
> 10 |  |  | C/C=C(/C)C(=O)O[C@@H]1/C(C)=C/[C@@]23O[C@@]2(C[C@H](C)[C@@H]3O)C(=O)[C@H](C)[C@H](O)[C@@H]2[C@H]([C@H]1OC)C2(C)C | > 10 | > 10
> 10 | inactive |  | C=C(C(=O)O[C@@H]1/C(C)=C/[C@@]23O[C@@]2(C[C@H](C)[C@@H]3OC(C)=O)C(=O)[C@H](C)[C@H](OC(C)=O)[C@@H]2[C@H]([C@H]1OC)C2(C)C)C(C)O (some centres not stated) | > 10 | > 10
> 10 | inactive |  | CCC(C)C(=O)O[C@@H]1[C@H]2[C@@H]([C@@H](OC(C)=O)[C@@H](C)C(=O)[C@@]34C[C@H](C)[C@H](OC(C)=O)[C@]3(/C=C(\C)[C@H]1O)O4)C2(C)C (some centres not stated) | > 10 | > 10
